Results reported in ChEMBL document CHEMBL3244172, “Easily hydrolyzable, water-soluble derivatives of (+/-)-alpha-5-[1-(indol-3-yl)ethyl]-2-methylamino-delta2-thiazoline-4-one, a novel antiviral compound” (J Med Chem, 1979).
Activity calls are given as the source filed them. The rule behind the calls is not given here.

Assays:
Influenza A virus [1] = test: Antiviral activity against Influenza A virus Port Chalmers/1/73 (H3N2) infected in ferret assessed as serum antibody response to virus infection at 16 mg/kg administered intranasally 7 times on day 0 and 9 times on day 1 to day 3 by serum antibody response test relative to untreated control; assay type: functional, organism-based; design: dose 16 mg/kg
Procedure, shortened: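 Dosing was as in the other ferret groups: infected ferrets, hourly intranasal 0.2 mL of 50 mg/mL in water, 7 doses on day 0 and 9 on days +1 to +3. Blood was taken by cardiac puncture under Penthrane/N2O/O2 before and 10 days after infection. Sera were KIO4-treated to remove nonspecific inhibitors, then tested by hemagglutination inhibition against the infecting virus.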

Influenza A virus [2] = test: Antiviral activity against Influenza A virus Port Chalmers/1/73 (H3N2) infected in MDCK cells at 1 mg/ml by agar diffusion method; assay type: functional; conditions: read-out: DIZ
Procedure, shortened: (§1)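 Agar diffusion: compounds were diluted to 1 mg/mL in Eagle's MEM from stocks of 10 mg/mL in water or 100 mg/mL in DMSO. 0.02 mL went into 6 mm wells cut in the agar overlay above infected monolayers (influenza in MDCK, Coxsackie B1 in HeLa). Read-out was the diameter (mm) of the plaque-free inhibition zone around each well.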

Influenza A virus [3] = test: Antiviral activity against Influenza A virus Port Chalmers/1/73 (H3N2) infected in MDCK cells assessed as plaque reduction after 3 days by agar diffusion method; assay type: functional
Procedure, shortened: (§2)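 Plaque reduction: varying compound concentrations were put in the agar overlay above infected monolayers. Coxsackie B1/HeLa was incubated 42 h at 37 °C; influenza/MDCK 3 days at 33 °C. PDD50 is the lowest concentration giving ≥50% fewer plaques than untreated controls.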

Mustela putorius furo [4] = test: Toxicity in ferret infected with Influenza A virus Port Chalmers/1/73 (H3N2) assessed as change in body weight at 7 mg/kg administered intranasally 7 times on day 0 and 9 times on day 1 to day 3 measured after 7 days relative to untreated control; assay type: organism-based; design: dose 7 mg/kg; conditions: in vivo, inhaled_or_intranasal, 168 h
Procedure, shortened: (§3)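 Infected ferrets (700–1500 g, groups of three, untreated controls) were dosed intranasally each hour with 0.2 mL of a 50 mg/mL solution in distilled water: 7 doses on day 0 and 9 on days +1 to +3. Body weight was recorded throughout and expressed as % change.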

Mustela putorius furo [5] = test: Toxicity in ferret infected with Influenza A virus Port Chalmers/1/73 (H3N2) assessed as change in body weight at 14 mg/kg administered intranasally 7 times on day 0 and 9 times on day 1 to day 3 measured after 7 days relative to untreated control; assay type: organism-based; design: dose 14 mg/kg; conditions: in vivo, inhaled_or_intranasal, 168 h; procedure, shortened: as §3
Mustela putorius furo [6] = test: Toxicity in ferret infected with Influenza A virus Port Chalmers/1/73 (H3N2) assessed as change in body weight at 13 mg/kg administered intranasally 7 times on day 0 and 9 times on day 1 to day 3 measured after 7 days relative to untreated control; assay type: organism-based; design: dose 13 mg/kg; conditions: in vivo, inhaled_or_intranasal, 168 h; procedure, shortened: as §3
Influenza A virus [7] = test: Antiviral activity against Influenza A virus Port Chalmers/1/73 (H3N2) infected in ferret assessed as reduction in rectal temperature at 7 to 14 mg/kg administered intranasally 7 times on day 0 and 9 times on day 1 to day 3 relative to untreated control; assay type: functional; conditions: dose mg/kg 7-14
Procedure, shortened: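 Ferrets (700–1500 g), three per group, infected intranasally on day 0 with influenza A/Port Chalmers/1/73 (H3N2). Dosed 0.2 mL of 50 mg/mL solution in distilled water by intranasal instillation, unanaesthetized, starting 2 h post-infection and repeated hourly. Untreated and ribavirin-treated groups served as controls. Rectal temperature readings >39.5 °C and >40.0 °C were counted on days +1 to +4.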

Influenza A virus [8] = test: (§4) Antiviral activity against Influenza A virus Port Chalmers/1/73 (H3N2) infected in ferret assessed as reduction in viral excretion by measuring hemagglutination units per ml at 7 mg/kg administered intranasally 7 times on day 0 and 9 times on day 1 to day 3 measured on day 3 relative to untreated control; assay type: functional
Procedure, shortened: (§5)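 Ferrets (700–1500 g, groups of three, untreated control group) were infected intranasally on day 0. Unanaesthetized animals received 0.2 mL of a 50 mg/mL solution in distilled water intranasally, from 2 h post-infection, hourly: 7 doses on day 0 and 9 daily on days +1 to +3. Nasal washings were titrated for hemagglutination with 0.5% washed chicken erythrocytes (HAU/mL) on days +2 to +4.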

Influenza A virus [9] = test: as §4, with “day 2” for “day 3”; assay type: functional; procedure, shortened: as §5
Influenza A virus [10] = test: as §4, with “on day 4 relative to” for “on day 3 relative to”; assay type: functional; procedure, shortened: as §5
Influenza A virus [11] = test: as §4, with “at 13” for “at 7”, “day 2” for “day 3”; assay type: functional; procedure, shortened: as §5
Influenza A virus [12] = test: as §4, with “at 13” for “at 7”; assay type: functional; procedure, shortened: as §5
Influenza A virus [13] = test: as §4, with “ml at 13 mg/kg administered” for “ml at 7 mg/kg administered”, “on day 4 relative to” for “on day 3 relative to”; assay type: functional; procedure, shortened: as §5
Influenza A virus [14] = test: as §4, with “at 14” for “at 7”, “day 2” for “day 3”; assay type: functional; procedure, shortened: as §5
Influenza A virus [15] = test: as §4, with “at 14” for “at 7”; assay type: functional; procedure, shortened: as §5
Influenza A virus [16] = test: as §4, with “ml at 14 mg/kg administered” for “ml at 7 mg/kg administered”, “on day 4 relative to” for “on day 3 relative to”; assay type: functional; procedure, shortened: as §5
[17] = Cytotoxicity against MDCK cells infected with Influenza A virus Port Chalmers/1/73 (H3N2) after 3 days by carbol fuchsin staining-based assay; assay type: cell-based, Canis lupus familiaris; conditions: dog
Procedure, shortened: (§6)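 MDCK monolayers infected with influenza had compound in the agar overlay and were incubated 3 days at 33 °C. Monolayers were stained with carbol fuchsin or neutral red. MCC is the lowest concentration causing morphological cell abnormalities.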

Influenza A virus [18] = test: Antiviral activity against Influenza A virus Port Chalmers/1/73 (H3N2) infected in MDCK cells assessed as plaque reduction up to 100 ug/ml after 3 days by agar diffusion method; assay type: functional, organism-based; procedure, shortened: as §2
Coxsackievirus B1 [19] = test: Antiviral activity against Coxsackievirus B1 infected in human HeLa cells assessed as plaque reduction up to 100 ug/ml after 42 hrs by agar diffusion method; assay type: functional, organism-based
Procedure, shortened: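 Compound mixed at varying concentrations into the agar overlay above Coxsackie B1-infected HeLa monolayers. Incubated 37 °C for 42 h. PDD50 is the lowest concentration giving ≥50% fewer plaques than untreated controls.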

MDCK = test: Cytotoxicity against MDCK cells infected with Influenza A virus Port Chalmers/1/73 (H3N2) up to 100 ug/ml after 3 days by carbol fuchsin staining-based assay; assay type: cell-based, Canis lupus familiaris; conditions: dog, 72 h; procedure, shortened: as §6
HeLa = test: Cytotoxicity against human HeLa cells infected with Coxsackievirus B1 up to 100 ug/ml after 42 hrs by carbol fuchsin staining-based assay; assay type: cell-based
Procedure, shortened: (§7)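 HeLa monolayers infected with Coxsackie B1 under an agar overlay holding varying compound concentrations, incubated 37 °C, 42 h. Monolayers stained with carbol fuchsin or neutral red. MCC is the lowest concentration causing morphological abnormalities.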

Coxsackievirus B1 [20] = test: Antiviral activity against Coxsackievirus B1 infected in human HeLa cells at 1 mg/ml by agar diffusion method; assay type: functional; conditions: Enterovirus B; read-out: DIZ; procedure, shortened: as §1
Coxsackievirus B1 [21] = test: Antiviral activity against Coxsackievirus B1 infected in human HeLa cells assessed as plaque reduction after 42 hrs by agar diffusion method; assay type: functional; procedure, shortened: as §2
[22] = Cytotoxicity against human HeLa cells infected with Coxsackievirus B1 after 42 hrs by carbol fuchsin staining-based assay; assay type: cell-based; procedure, shortened: as §7
[23] = Solubility in water; assay type: physicochemical; conditions: buffer
[24] = Stability in aqueous solutions at neutral pH; assay type: physicochemical; conditions: buffer

| Structure (SMILES) | zone of inhibition at 1000 µg/mL (Influenza A virus [2]) [mm] | PDD50 (Influenza A virus [3]) [µg/mL] | MCC at 72 h [17] [µg/mL] | Activity (Influenza A virus [18]) | Activity (Coxsackievirus B1 [19]) | zone of inhibition at 1000 µg/mL (Coxsackievirus B1 [20]) [mm] | PDD50 (Coxsackievirus B1 [21]) [µg/mL] | MCC at 42 h [22] [µg/mL] | further results |
| --- | --- | --- | --- | --- | --- | --- | --- | --- | --- |
| CNC1=NC(=O)C(C(C)c2cn(C(=O)OCC(C)(C)N(C)C)c3ccccc23)S1 (racemic) | – | – | – | – | – | – | – | – | Activity (Influenza A virus [1]): Active |
| NC(=O)c1ncn([C@@H]2O[C@H](CO)[C@@H](O)[C@H]2O)n1 [RIBAVIRIN] | 30 | 2 | > 100 | – | – | – | – | – | Activity (Mustela putorius furo [4]): -4.5%; Activity (Mustela putorius furo [5]): -22.2%; Activity (Mustela putorius furo [6]): -20.1%; T (Influenza A virus [7]): >39.5 °C; Activity (Influenza A virus [8]): <4 HAU/ml; Activity (Influenza A virus [9]): <4 HAU/ml; Activity (Influenza A virus [10]): <4 HAU/ml; Activity (Influenza A virus [11]): <4 HAU/ml; Activity (Influenza A virus [12]): 12 HAU/ml; Activity (Influenza A virus [13]): <4 HAU/ml; Activity (Influenza A virus [14]): <4 HAU/ml; Activity (Influenza A virus [15]): <4 HAU/ml; Activity (Influenza A virus [16]): <4 HAU/ml |
| CNC1=NC(=O)C(C(C)c2cn(C(=O)OCc3ccccc3)c3ccccc23)S1 (racemic) | – | – | – | inactive | inactive | – | – | – | Activity (MDCK): Non-toxic; Activity (HeLa): Non-toxic |
| CNC1=NC(=O)C(C(C)c2cn(C(=O)OC(C)(C)CN(C)C)c3ccccc23)S1 (racemic) | 25 | 0.3 | 3 | – | – | 21 | 5 | 30 | – |
| CNC1=NC(=O)C(C(C)c2cn(C(=O)OC(C)CN(C)C)c3ccccc23)S1 (racemic) | 31 | 0.5 | 10 | – | – | 25 | 20 | 100 | – |
| CNC1=NC(=O)C(C(C)c2cn(C(=O)c3ccccc3C(=O)O)c3ccccc23)S1 (racemic) | – | – | – | inactive | inactive | – | – | – | – |
| OC(c1ccccc1)c1nc2ccccc2[nH]1 (stereo unspecified) | – | – | – | – | – | 25 | 20 | > 100 | – |
| CNC1=NC(=O)C(C(C)c2cn(C(=O)CCC(=O)[O-])c3ccccc23)S1.[Na+] (racemic) | – | – | – | – | – | – | – | – | solubility [23]: soluble; Stability [24]: Stable |
| CNC1=NC(=O)C(C(C)c2cn(C(=O)CCC(=O)O)c3ccccc23)S1 (racemic) | 0 | >100 | > 100 | – | – | 0 | 100 | > 100 | – |
| CNC1=NC(=O)C(C(C)c2cn(C(=O)CCC(=O)OC)c3ccccc23)S1 (racemic) | – | – | – | inactive | inactive | – | – | – | Activity (MDCK): Non-toxic; Activity (HeLa): Non-toxic |
| CCSC(=O)n1cc(C(C)C2SC(NC)=NC2=O)c2ccccc21 (racemic) | – | – | – | inactive | inactive | – | – | – | Activity (MDCK): Non-toxic; Activity (HeLa): Non-toxic |
| CNC1=NC(=O)C(C(C)c2cn(C(=O)CCCC(=O)[O-])c3ccccc23)S1.[Na+] (racemic) | – | – | – | – | – | – | – | – | solubility [23]: soluble; Stability [24]: Stable |
